Measured values reported in PMC3064798 (Nucleic Acids Research, 2011).
Entries after “also recorded” stand apart in the source; their conditions may differ.

How the values were obtained:
[1] = biological target: Klenow(exo^−) polymerase (Escherichia coli, UniProt P00582, D355A/E357A); test: PEP; format: biochemical
Procedure, shortened: (§1)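 Polymerase end-point assay for single-base incorporation. 5 nM BODIPY-FL-labelled primer-1 was hybridised to 40 nM oligoTemplate-4, with the interrogation base complementary to dU. Absence of a +1 band on the 377 gel image at 100 μM counts as not active. IC50 was averaged from triplicates ± 1 SD. Incorporation bias is the analog IC50 divided by the natural-nucleotide (HOMedUTP) IC50.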

[2] = biological target: Taq polymerase (Thermus aquaticus, UniProt P19821); test: PEP; format: biochemical; settings: for IC50 values (activity in words): Taq, Not Active = no visible +1 band in 377 gel image at 100 μM
Sequence of Taq polymerase (P19821 whole entry): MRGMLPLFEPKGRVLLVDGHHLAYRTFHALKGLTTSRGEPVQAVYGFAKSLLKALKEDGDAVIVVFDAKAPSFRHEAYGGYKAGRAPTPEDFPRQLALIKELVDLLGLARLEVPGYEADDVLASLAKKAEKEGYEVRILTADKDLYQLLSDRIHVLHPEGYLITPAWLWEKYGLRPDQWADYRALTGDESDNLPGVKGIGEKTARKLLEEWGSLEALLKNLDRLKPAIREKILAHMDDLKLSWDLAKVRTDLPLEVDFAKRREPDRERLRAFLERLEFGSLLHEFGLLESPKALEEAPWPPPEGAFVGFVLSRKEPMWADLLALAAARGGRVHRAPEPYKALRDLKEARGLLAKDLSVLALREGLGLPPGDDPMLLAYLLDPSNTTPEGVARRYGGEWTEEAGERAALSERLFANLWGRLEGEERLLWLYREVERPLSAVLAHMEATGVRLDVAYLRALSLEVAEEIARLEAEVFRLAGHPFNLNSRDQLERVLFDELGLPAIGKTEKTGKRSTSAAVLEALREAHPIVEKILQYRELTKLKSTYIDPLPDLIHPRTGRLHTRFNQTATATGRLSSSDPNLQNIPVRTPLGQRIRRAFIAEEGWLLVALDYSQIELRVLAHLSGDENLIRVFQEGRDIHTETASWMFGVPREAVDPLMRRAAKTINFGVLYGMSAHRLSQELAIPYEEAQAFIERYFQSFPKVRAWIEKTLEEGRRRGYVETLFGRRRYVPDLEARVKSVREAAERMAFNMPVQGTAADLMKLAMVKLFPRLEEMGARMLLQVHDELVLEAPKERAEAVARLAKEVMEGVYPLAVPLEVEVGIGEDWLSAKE
Procedure, shortened: as §1

[3] = biological target: T1, Therminator II polymerase (Thermococcus sp., UniProt Q56366, A485L/D141A/E143A/Y409V); test: PEP; format: biochemical; settings: for Incorporation bias (analog IC50/HOMedUTP IC50): Therminator II
T1 sequence (Q56366 1-775 D141A/E143A/Y409V/A485L): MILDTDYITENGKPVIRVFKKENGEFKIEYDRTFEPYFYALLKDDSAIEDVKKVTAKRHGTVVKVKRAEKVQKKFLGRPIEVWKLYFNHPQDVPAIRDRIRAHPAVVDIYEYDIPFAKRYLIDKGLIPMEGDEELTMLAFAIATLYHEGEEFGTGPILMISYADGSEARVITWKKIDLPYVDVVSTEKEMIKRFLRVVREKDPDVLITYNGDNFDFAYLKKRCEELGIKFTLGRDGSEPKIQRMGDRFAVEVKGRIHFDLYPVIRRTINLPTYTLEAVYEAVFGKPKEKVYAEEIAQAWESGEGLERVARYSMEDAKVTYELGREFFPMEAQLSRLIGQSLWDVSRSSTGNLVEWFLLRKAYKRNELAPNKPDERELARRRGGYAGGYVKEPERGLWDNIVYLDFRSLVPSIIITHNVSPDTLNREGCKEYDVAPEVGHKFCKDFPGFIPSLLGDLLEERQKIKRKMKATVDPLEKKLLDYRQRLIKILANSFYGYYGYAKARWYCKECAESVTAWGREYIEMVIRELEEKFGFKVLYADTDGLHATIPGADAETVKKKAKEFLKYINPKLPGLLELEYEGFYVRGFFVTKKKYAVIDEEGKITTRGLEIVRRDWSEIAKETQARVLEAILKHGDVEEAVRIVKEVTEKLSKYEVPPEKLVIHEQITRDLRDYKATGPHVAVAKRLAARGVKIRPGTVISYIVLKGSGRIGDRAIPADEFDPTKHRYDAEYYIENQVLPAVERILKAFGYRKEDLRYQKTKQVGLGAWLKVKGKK
Procedure, shortened: as §1

[4] = biological target: T2, Vent(exo^−) polymerase (Thermococcus litoralis, UniProt P30317, D141A/DEL1082-1471/DEL495-1032/E143A); test: PEP; format: biochemical; settings: for Incorporation bias (analog IC50/HOMedUTP IC50): Vent(exo^−)
T2 sequence (P30317 with tags, fused parts or gaps D141A/E143A/DEL495-1032/DEL1082-1471): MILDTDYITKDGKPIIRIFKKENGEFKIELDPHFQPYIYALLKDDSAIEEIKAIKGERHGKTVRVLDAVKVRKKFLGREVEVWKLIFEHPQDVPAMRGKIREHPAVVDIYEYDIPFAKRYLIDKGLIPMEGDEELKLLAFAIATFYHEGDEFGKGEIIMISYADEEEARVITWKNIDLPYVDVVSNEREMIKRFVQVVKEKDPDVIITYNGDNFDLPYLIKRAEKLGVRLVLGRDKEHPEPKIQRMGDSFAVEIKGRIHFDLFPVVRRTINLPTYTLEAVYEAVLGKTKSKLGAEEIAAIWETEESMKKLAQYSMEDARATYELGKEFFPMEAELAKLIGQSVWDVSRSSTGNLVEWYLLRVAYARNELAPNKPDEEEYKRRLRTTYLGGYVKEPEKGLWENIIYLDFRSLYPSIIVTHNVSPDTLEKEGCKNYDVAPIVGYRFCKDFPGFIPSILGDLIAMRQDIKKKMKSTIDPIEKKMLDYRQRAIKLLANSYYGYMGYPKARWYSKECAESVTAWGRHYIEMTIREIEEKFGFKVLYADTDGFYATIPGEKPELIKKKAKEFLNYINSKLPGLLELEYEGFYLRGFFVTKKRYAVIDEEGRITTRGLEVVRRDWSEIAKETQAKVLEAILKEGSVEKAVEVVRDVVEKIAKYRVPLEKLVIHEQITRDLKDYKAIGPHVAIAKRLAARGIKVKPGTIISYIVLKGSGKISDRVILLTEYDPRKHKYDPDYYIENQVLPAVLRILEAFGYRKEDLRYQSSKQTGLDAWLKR
Procedure, shortened: as §1

[5] = Photochemical cleavage studies; format: physicochemical; settings: for DT50 values (time at which 50% of 2-nitrobenzyl groups were photochemically cleaved): 365 nm UV, incorporated in primer-1/oligoTemplate-4; for DT50 in sodium azide compared with the FBD solution: 50 mM sodium azide vs FBD; for DT50 faster than the parent dU.I analog: azide solution
Procedure, shortened: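 Analogs (100 nM final) were incorporated as in PEP on BODIPY-FL primer-1/oligoTemplate-4 (10 nM/80 nM). Reactions were quenched in FBD solution (20% formamide, 10 mM Na2EDTA pH 8.0, Blue Dextran) or 50 mM sodium azide. Samples were irradiated at 365 nm for various times, then iced, mixed with formamide stop solution and run on an AB 377 sequencer. DT50 is the time for 50% cleavage, from triplicates ± 1 SD.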

Row | SMILES | IC50 values (activity in words) ([1]; Klenow(exo^−), Not Active = no visible +1 band in 377 gel image at 100 μM) | IC50 values (activity in words) [2] | IC50 [3] [nM] | Incorporation bias (analog IC50/HOMedUTP IC50) [3] | IC50 [4] [nM] | Incorporation bias (analog IC50/HOMedUTP IC50) [4] | DT50 values (time at which 50% of 2-nitrobenzyl groups were photochemically cleaved) ([5]; 50 mM NaN3) [s] | DT50 in sodium azide compared with the FBD solution [5] | DT50 values (time at which 50% of 2-nitrobenzyl groups were photochemically cleaved) ([5]; FBD solution) [s] | DT50 faster than the parent dU.I analog [5] | IC50 [1] [nM] | Incorporation bias (analog IC50/HOMedUTP IC50) ([1]; Klenow(exo^−)) | IC50 [2] [nM]
1 | CC(C)C(OCc1cn([C@H]2C[C@H](O)[C@@H](COP(=O)(O)OP(=O)(O)OP(=O)(O)O)O2)c(=O)[nH]c1=O)c1ccccc1[N+](=O)[O-] (mixture of isomers) [dU.III, 5-[1-(2-Nitrophenyl)-2-methyl-propyloxy]methyl-2'-deoxyuridine-5’-triphosphate] | Not Active^a | none of the Family A polymerases showed any activity; also recorded: Not Active^a | 140 ± 10 | 20 | 5.9 ± 0.7 | 4.2 | 2.4 ± 0.2 | approximately three-fold lower | 8.8 ± 0.8 | 33-60% | – | – | –
2 | CC(OCc1cn([C@H]2C[C@H](O)[C@@H](COP(=O)(O)OP(=O)(O)OP(=O)(O)O)O2)c(=O)[nH]c1=O)c1ccccc1[N+](=O)[O-] (mixture of isomers) [dU.II, 5-[1-(2-Nitrophenyl)ethyloxy]methyl-2'-deoxyuridine-5’-triphosphate] | – | no activity at all; also recorded: Not Active^a | 14 ± 1 | 1.9 | 2.2 ± 0.2 | 1.6 | 2.0 ± 0.1 | approximately three-fold lower | 7.4 ± 1.2 | 33-60% | 2400 ± 100 | 1500 | –
3 | O=c1[nH]c(=O)n([C@H]2C[C@H](O)[C@@H](COP(=O)(O)OP(=O)(O)OP(=O)(O)O)O2)cc1COCc1ccccc1[N+](=O)[O-] [dU.I, 5-(2-Nitrobenzyloxy)methyl-2'-deoxyuridine-5’-triphosphate] | – | – | 5.7 ± 0.4 | 0.8 | 2 ± 0.1 | 1.4 | 3.2 ± 0.1 | approximately three-fold lower | 8.7 ± 0.9 | – | 48 ± 4 | 30 | 50000
